Data on one compound can be found in PMC10150721 (Journal of Medicinal Chemistry, 2023).

Bounds are passed on as bounds.

The test system of one experiment is class-IIa HDAC. The format is cell-based. The settings on record: HT-29 cells. The method, boiled down:
(§1)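 HT-29 cells were grown in DMEM with 10% FBS at 37 °C and 5% CO2, then trypsinised and washed into RPMI without phenol red containing 0.1% FBS. They were seeded at 200 000 cells/well overnight. Substrate was 100 μM Boc-Lys-TFA for class-IIa or 200 μM Boc-Lys-Ac for class-I/IIb, incubated 3 h at 37 °C. Trypsin developer with tween 80 then lysed the cells over 1 h; fluorescence read at ex 360/em 460 nm.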

The next experiment relates to class-I/IIb HDAC. The experiment is classed as cell-based. The conditions noted are these: HT-29 cells. The method, boiled down: as §1
Where [1] appears, read: screened at 1.0 and 10.0 µM side-by-side with SAHA and NT160.

Consider `O=C(O)c1ccc(-c2noc(C(F)(F)F)n2)cc1` [compound 1, 4-(5-(trifluoromethyl)-1,2,4-oxadiazol-3-yl)benzoic acid], for which the “Inhibition of class-IIa HDAC activity” value with class-IIa HDAC (setting [1]) is reported as around 10%. Moreover, the IC50 is above 10 µM in the experiment on class-IIa HDAC (read-out: IC50, class-IIa HDAC) and above 10 µM with class-I/IIb HDAC (read-out: IC50, class-I/IIb HDAC). Also, the “Inhibition of class-I, class-IIb HDAC activities” value in the experiment with class-I/IIb HDAC (setting [1]) is recorded as around 10%.
